Legend:
[1] = Solubility in water; assay type: physicochemical; settings: buffer
[2] = Metabolic stability in human plasma assessed as half life at 10 mg by HPLC; assay type: ADME, cell-free
Method in brief: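 10 mg in 2 mL acetonitrile added to 88 mL 80% human plasma (80:20 plasma:phosphate buffer pH 7.4) at 37 ± 0.5 °C. Samples taken at 10, 20, 30, 40, 50 and 60 min and chilled in freezing mixture to stop hydrolysis. Then vortexed 5 min, centrifuged, and supernatant run on C18 reversed-phase HPLC (acetonitrile:water 50:50), UV at 247 nm.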

Rattus norvegicus [3] = test: Antiinflammatory activity against carrageenan-induced paw edema in po dosed Wistar rat at dose equivalent to 2.5 mg/kg ketorolac after 6 hrs; assay type: functional
Method in brief: (§1)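 Wistar albino rats, 100–200 g, seven groups of three including control and standard. Initial right hind paw volume measured by plethysmometer before dosing. Oral dose in 1% CMC suspension, prodrugs equivalent to 2.5 mg/kg ketorolac. Anti-inflammatory activity reported as percentage at 2 and 6 h after administration.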

[4] = Solubility in 1.0N HCl; assay type: physicochemical; settings: buffer
Rattus norvegicus [5] = test: Analgesic activity in po dosed Wistar rat […] assessed as reaction time for tail withdrawal at dose equivalent to 1.2 mg/kg of ketorolac after 30 mins by tail flick method; assay type: functional
Method in brief: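 Wistar rats, 100–200 g, groups of three. Tail-flick test on a […] analgesiometer with a thermal stimulus. Current set so that more than 90% of rats flick within 5–9 s, and slow responders rejected. Dose equivalent to 1.2 mg/kg given orally in 1% sodium carboxymethylcellulose suspension. %Analgesia = [1 − […]]×100, from reaction times before (T₁) and after (T₂) dosing.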

[6] = Protein binding in plasma in pH 7.4 at 20 ug/ml by spectrophotometry; assay type: ADME, cell-free; settings: read-out: PB (converted)
Method in brief: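 Prodrug solution in PBS pH 7.4. Membrane washed with distilled water, then with pH 7.4 buffer, before use. Withdrawn samples diluted with 1 mL phosphate buffer and prodrug concentration measured spectrophotometrically.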

Rattus norvegicus [7] = test: Antiinflammatory activity against carrageenan-induced paw edema in po dosed Wistar rat at dose equivalent to 2.5 mg/kg ketorolac after 2 hrs; assay type: functional; method in brief: as §1
[8] = Chloroform-acidic buffer partition coefficient, log K at pH 1.4; assay type: physicochemical
[9] = Chloroform-PBS partition coefficient, log K at pH 7.4; assay type: physicochemical
[10] = Metabolic stability in stimulated intestinal fluid assessed as half life at 10 mg by HPLC; assay type: ADME; settings: simulated intestinal fluid
Method in brief: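 10 mg in 2 mL acetonitrile added to 88 mL SIF (pH 7.4). Aliquots chilled in freezing mixture to arrest hydrolysis, vortexed 5 min and centrifuged 5 min. Supernatant analysed on C18 reversed-phase HPLC (acetonitrile:water 50:50), UV at 247 nm.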

Rattus norvegicus [11] = test: Gastrointestinal toxicity in Wistar rat assessed as ulcerogenic indicates at dose equivalent to 1.2 mg/kg of ketorolac orally administered for 5 days; assay type: organism-based; parameters: dose 1.2 mg/kg, route oral; settings: in vivo, po, 120 h
Method in brief: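 Male Wistar rats, 130–150 g, groups of three including control and standard. Suspended in 2% w/v acacia and given orally at dose equivalent to 1.2 mg/kg ketorolac daily for 5 days. Rats fasted after the last dose, then decapitated. Stomach opened and washed, and lesions larger than 0.5 mm counted visually under a 2× binocular magnifier.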

Rattus norvegicus [12] = test: Antiinflammatory activity against carrageenan-induced paw edema in Wistar rat at 2.5 mg/kg, po after 6 hrs; assay type: functional; method in brief: as §1
[13] = Solubility in 0.1 N NaOH; assay type: physicochemical
Rattus norvegicus [14] = test: Antiinflammatory activity against carrageenan-induced paw edema in Wistar rat at 2.5 mg/kg, po after 2 hrs; assay type: functional; method in brief: as §1
[15] = chloroform/acidic buffer, pH 1.4

| solubility [1] | half-life [2] [h] | solubility [4] | fraction unbound at 20 ug/ml [6] | K [8, 15] | K ([9]; chloroform/PBS, pH 7.4) | half-life [10] [h] | K [8] | K [9] | solubility [13] | Structure (SMILES) | Activity (Rattus norvegicus [3]) [%] | Activity (Rattus norvegicus [5]) [%] | Activity (Rattus norvegicus [7]) [%] | UI (Rattus norvegicus [11]) | Activity (Rattus norvegicus [12]) [%] | Activity (Rattus norvegicus [14]) [%] |
| --- | --- | --- | --- | --- | --- | --- | --- | --- | --- | --- | --- | --- | --- | --- | --- | --- |
| Insoluble | 0.45 | Insoluble | 0.55 | 330.12 | 18.26 | 2.13 |  |  |  | CCOC(=O)CC(NC(=O)C1CCn2c(C(=O)c3ccccc3)ccc21)C(=O)OCC (racemic) | 57.72 | 54 | 44 |  |  |  |
| Insoluble | 0.987 | Insoluble | 0.811 | 256.73 | 15.61 | 2.67 |  |  |  | CCOC(=O)C(C)NC(=O)C1CCn2c(C(=O)c3ccccc3)ccc21 (racemic) | 43 | 26 | 27 |  |  |  |
| Insoluble | 0.65 | Insoluble | 0.55 | 380.6 | 20 | 2.67 |  |  |  | CCOC(=O)C(NC(=O)C1CCn2c(C(=O)c3ccccc3)ccc21)C(C)C (racemic) | 49 | 36 | 33 |  |  |  |
| Insoluble | 1.02 | Insoluble | 0.55 | 640 | 23.09 | 2.67 |  |  |  | CCOC(=O)C(CC(C)C)NC(=O)C1CCn2c(C(=O)c3ccccc3)ccc21 (racemic) | 43 | 26 | 27 |  |  |  |
| Insoluble | 0.65 | Insoluble | 0.55 | 656.8 | 23.87 | 2.13 |  |  |  | CCOC(=O)C(NC(=O)C1CCn2c(C(=O)c3ccccc3)ccc21)C(C)CC (racemic) | 49 | 36 | 33 |  |  |  |
| Insoluble | 0.65 | Insoluble | 0.55 | 215.9 | 13.81 | 2.13 |  |  |  | CCOC(=O)CNC(=O)C1CCn2c(C(=O)c3ccccc3)ccc21 (racemic) | 49 | 36 | 33 |  |  |  |

Continued, compound first:

| Structure (SMILES) | solubility [1] | half-life [2] [h] | solubility [4] | fraction unbound at 20 ug/ml [6] | K [8, 15] | K ([9]; chloroform/PBS, pH 7.4) | half-life [10] [h] | K [8] | K [9] | solubility [13] | Activity (Rattus norvegicus [3]) [%] | Activity (Rattus norvegicus [5]) [%] | Activity (Rattus norvegicus [7]) [%] | UI (Rattus norvegicus [11]) | Activity (Rattus norvegicus [12]) [%] | Activity (Rattus norvegicus [14]) [%] |
| --- | --- | --- | --- | --- | --- | --- | --- | --- | --- | --- | --- | --- | --- | --- | --- | --- |
| CCOC(=O)CCC(NC(=O)C1CCn2c(C(=O)c3ccccc3)ccc21)C(=O)OCC (racemic) | Insoluble | 0.45 | Insoluble | 0.55 | 319.5 | 18.08 | 2.13 |  |  |  | 49 | 54 | 44 |  |  |  |
| CCOC(=O)C(Cc1ccccc1)NC(=O)C1CCn2c(C(=O)c3ccccc3)ccc21 (racemic) | Insoluble | 0.45 | Insoluble | 0.55 | 504.05 | 23.18 | 2.13 |  |  |  | 49 | 54 | 44 |  |  |  |
| CCOC(=O)CCNC(=O)C1CCn2c(C(=O)c3ccccc3)ccc21 (racemic) | Insoluble | 0.882 | Insoluble | 0.621 | 250.25 | 15.33 | 2.67 |  |  |  | 49 |  | 33 |  |  |  |
| CCOC(=O)C(Cc1c[nH]c2ccccc12)NC(=O)C1CCn2c(C(=O)c3ccccc3)ccc21 (racemic) | Insoluble | 0.825 | Insoluble | 0.55 |  |  | 2.98 | 429.9 | 21.42 |  | 43 | 26 | 27 |  |  |  |
| O=C(c1ccccc1)c1ccc2n1CCC2C(=O)O (stereo unspecified) [KETOROLAC] |  |  | Insoluble |  | 75.62 | 6.022 |  |  |  | Soluble |  |  |  | 23.2 | 54.21 | 64.24 |

Reference: ChEMBL document CHEMBL1154430, “Synthesis, characterization and pharmacological evaluation of amide prodrugs of ketorolac” (Eur J Med Chem, 2008)
